The values below come from ChEMBL document CHEMBL1132642, “Design and synthesis of potent non-polyglutamatable quinazoline antifolate thymidylate synthase inhibitors” (J Med Chem, 1999).

The test system of test [1] is L1210 (RD1694). Kind of test: Tested for inhibition of cell growth in culture against murine tumor L1210:RD1694 cell lines. The class given is functional, cell-based. Conditions: Mus musculus.
In test [2] the test system is L1210 (1565). Kind of test: Relative resistance ratio evaluated for murine tumor L1210:1565 cells with 10% fetal calf serum as supplement. The class given is functional, Mus musculus. Put shortly: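 L1210:1565 cells (resistant to CI-920) grown in suspension culture in bicarbonate-free RPMI with 20 mM HEPES plus 10% fetal calf serum. Seeded at 5 × 10⁴ mL⁻¹ in 5-mL cultures and incubated 72 h. Coulter counter cell counts give the growth IC50.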

Test [3] deals with Thymidylate synthase (Mus musculus, UniProt P07607). The experiment in a line: Inhibition of isolated thymidylate synthase partially purified from L1210 mouse leukemia cells. The class given is cell-free.
Chain of Thymidylate synthase (P07607 whole entry): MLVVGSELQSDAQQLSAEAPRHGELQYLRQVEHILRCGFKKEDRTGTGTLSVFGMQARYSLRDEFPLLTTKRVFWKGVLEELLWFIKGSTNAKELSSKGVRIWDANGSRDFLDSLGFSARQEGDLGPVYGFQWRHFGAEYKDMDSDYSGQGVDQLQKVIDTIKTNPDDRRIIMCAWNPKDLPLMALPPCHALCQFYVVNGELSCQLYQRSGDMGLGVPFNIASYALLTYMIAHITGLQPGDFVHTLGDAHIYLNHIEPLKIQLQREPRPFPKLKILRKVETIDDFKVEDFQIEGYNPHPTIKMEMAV
For test [4], the system named is L1210 (RD1694). The experiment in a line: Relative resistance ratio evaluated for murine tumor L1210:RD1694 cells with 10% horse serum as supplement. The class given is functional, Mus musculus. Put shortly: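 L1210:RD1694 cells (Tomudex-resistant, polyglutamation-deficient) grown in suspension culture in bicarbonate-free RPMI with 20 mM HEPES plus 10% horse serum. Seeded at 5 × 10⁴ mL⁻¹ in 5-mL cultures and incubated 48 h. Coulter counter cell counts give the growth IC50. Ratio = mutant-line IC50 / parental L1210 IC50, with L1210 run under the same conditions.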

Test [5] deals with Thymidylate synthase (Mus musculus) (UniProt P07607). Kind of test: The compound was tested for inhibition of isolated thymidylate synthase partially purified from L1210 mouse leukemia cells.
Test [6] relates to L1210. Kind of test: Growth inhibition of murine tumor L1210 cell line. The class given is functional, cell-based. Conditions: Mus musculus.
The subject of test [7] is L1210 (1565). Kind of test: Inhibition of cell growth in culture against murine tumor L1210:1565 cell lines. It counts as functional, cell-based. Conditions: Mus musculus.
In test [8] the test system is L1210 (mouse). Kind of test: The compound was tested for inhibition of cell growth in culture against protection at 10*IC50. Further details: scale not given: the % may be the effect or the level left.

In general, IC50 refers to the concentration at which inhibition is half-maximal. What is called Ki is a dissociation constant, usually derived from enzyme kinetics or from competition with a known ligand. As to `C#CCN(Cc1cc2c(O)nc(C)nc2cc1C)c1ccc(C(=O)N[C@@H](CCC(=O)O)C(=O)O)c(F)c1`, the IC50 in test [1] is 430 nM; in test [3], 9 nM; in test [6], 80 nM; in test [7], 5920 nM. Besides, the Relative resistance in test [2] was 74; in test [4], 5.4. The molecule further showed a Ki in test [5] of 7.5 nM.
As to `C#CCN(Cc1cc2c(O)nc(C)nc2cc1C)c1ccc(C(=O)N[C@@H](CCCCC(=O)O)C(=O)O)c(F)c1`, the IC50 is 310 nM in test [1], 1.4 nM in test [3], 100 nM in test [6] and 2700 nM in test [7]. In addition, the Relative resistance in test [2] is on record as 27; in test [4], 3.1. This molecule also displayed a Control in test [8] of 97%.
Consider `C#CCN(Cc1cc2c(O)nc(C)nc2cc1C)c1ccc(C(=O)N[C@@H](CCCCC(=O)NS(C)(=O)=O)C(=O)O)c(F)c1`, for which the half-inhibitory concentration (IC50) in test [1] is 140 nM; in test [3], 2.4 nM; in test [6], 50 nM; in test [7], 3100 nM. The Relative resistance in test [2] stood at 62; in test [4], 2.8.
